Experimental data as given in ChEMBL document CHEMBL3244147 (J Med Chem, 1978).
Activity calls are given as the source filed them. The rule behind the calls is not given here. Where a SMILES comes first, the peptide text is derived from it. The star is where a group is joined. NH(4-N(CH2CH2Cl)2-phenyl) = ClCCN(CCCl)c1ccc(N*)cc1; Cbz = O=C(OCc1ccccc1)*

Columns and labels:
[1] = Toxicity in ip dosed CF1 mouse after 14 days of injection; type: organism-based; settings: in vivo
Procedure, shortened: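 Female Carworth Farms mice, 16-20 g. Compound was suspended in 1% aqueous methylcellulose (ultrasonicated if insoluble) and diluted to doses of 4-324 mg/kg, given as 0.45 mL per mouse by a single intraperitoneal injection. Five mice per dose; survivors were counted at 14 days. LD50 is expressed in μmol/kg.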

[2] = system: Sarcoma-180; test: Antitumor activity against mouse Sarcoma 180 at 10 to 50% of LD50; type: functional
Procedure, shortened: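 Mice carrying well-advanced Sarcoma-180 tumours received a single intraperitoneal dose.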

[3] = system: Liver; test: Prodrug conversion in guinea pig liver homogenate assessed as release of labelled carbobenzyloxy-L-pro-lyl-L-leucine; type: ADME, tissue-based, Cavia porcellus
[4] = Prodrug conversion in pig liver homogenate assessed as release of labelled carbobenzyloxy-L-pro-lyl-L-leucine; type: ADME, tissue-based, Sus scrofa
[5] = system: Sarcoma-180; test: Drug metabolism assessed as mouse Sarcoma 180 homogenate-mediated compound disappearance after 24 hrs by TLC autoradiography; type: ADME; settings: sarcoma-180, 24 h
Procedure, shortened: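 S-180 tumour tissue (0.85 g) was homogenised in cold pH 7.3 calcium acetate/DMSO buffer containing actidione, then spun at 5000 rpm for 10 min. The supernatant replaced enzyme in the collagenase-type assay with 14C-labelled substrate (2 mg/mL in DMSO) in 28% DMSO reaction mixture. Disappearance and products were read by TLC autoradiography.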

[6] = system: Liver; test: Prodrug conversion in mouse liver homogenate assessed as cleavage of labelled compound; type: ADME, tissue-based
[7] = Prodrug conversion in pig liver homogenate assessed as cleavage of labelled compound; type: ADME, tissue-based, Sus scrofa
[8] = Drug metabolism assessed as bacterial collagenase-mediated compound disappearance after 24 hrs by TLC autoradiography; type: ADME
Procedure, shortened: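 14C-labelled substrate at 2 mg/mL in dimethyl sulfoxide. 0.3 mL of it was mixed with 0.95 mL of pH 7.3 barbiturate/acetate/NaCl buffer containing calcium acetate, actidione and DMSO; the reaction mixture was 28% DMSO. The buffer held 5 mg bacterial collagenase (375 units/mg). Controls had no enzyme, trypsin or bovine serum albumin. Products were followed by TLC autoradiography.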

[9] = system: Liver; test: Prodrug conversion in rat liver homogenate assessed as cleavage of labelled compound; type: ADME, tissue-based
[10] = system: Liver; test: Prodrug conversion in rat liver homogenate assessed as release of labelled carbobenzyloxy-L-pro-lyl-L-leucine; type: ADME, tissue-based
[11] = system: Liver; test: Prodrug conversion in mouse liver homogenate assessed as release of labelled carbobenzyloxy-L-pro-lyl-L-leucine; type: ADME, tissue-based
[12] = system: Liver; test: Prodrug conversion in guinea pig liver homogenate assessed as cleavage of labelled compound; type: ADME, tissue-based, Cavia porcellus

CC(C)C[C@H](NC(=O)[C@@H]1CCCN1C(=O)[C@H](N)Cc1ccccc1)C(=O)NCC(=O)N1CCC[C@H]1C(=O)NCC(=O)Nc1ccc(N(CCCl)CCCl)cc1.O=C(O)C(F)(F)F
LD50 at 336 h [1]: 106 µmol/kg

NCC(=O)N1CCC[C@H]1C(=O)NCC(=O)Nc1ccc(N(CCCl)CCCl)cc1.O=C(O)C(F)(F)F
LD50 at 336 h [1]: 19.7 µmol/kg

CC(C)C[C@H](NC(=O)[C@@H]1CCCN1C(=O)[C@@H](C)NC(=O)OC(C)(C)C)C(=O)NCC(=O)N1CCC[C@H]1C(=O)NCC(=O)Nc1ccc(N(CCCl)CCCl)cc1
LD50 at 336 h [1]: 94.5 µmol/kg

CC(C)C[C@H](NC(=O)[C@@H]1CCCN1C(=O)[C@@H](Cc1ccccc1)NC(=O)OC(C)(C)C)C(=O)NCC(=O)N1CCC[C@H]1C(=O)NCC(=O)Nc1ccc(N(CCCl)CCCl)cc1
LD50 at 336 h [1]: 105 µmol/kg

CC(C)C[C@H](NC(=O)[C@@H]1CCCN1C(=O)[C@H](N)CCCCN)C(=O)NCC(=O)N1CCC[C@H]1C(=O)NCC(=O)Nc1ccc(N(CCCl)CCCl)cc1.O=C(O)C(F)(F)F
LD50 at 336 h [1]: 78 µmol/kg | Activity [2]: inactive

O=C(CNC(=O)[C@@H]1CCCN1C(=O)OCc1ccccc1)Nc1ccc(N(CCCl)CCCl)cc1
LD50 at 336 h [1]: 119 µmol/kg

CC(C)C[C@H](NC(=O)[C@@H]1CCCN1C(=O)O[14CH2]c1ccccc1)C(=O)NCC(=O)N1CCC[C@H]1C(=O)NCC(=O)Nc1ccc(N(CCCl)CCCl)cc1
Drug metabolism [3]: metabolite_detected | Drug metabolism [4]: metabolite_detected | Drug metabolism [5]: metabolite_detected | Drug metabolism [6]: metabolite_detected | Drug metabolism [7]: metabolite_detected | Drug metabolism [8]: metabolite_detected | Drug metabolism [9]: metabolite_detected | Drug metabolism [10]: metabolite_detected | Drug metabolism [11]: metabolite_detected | Drug metabolism [12]: metabolite_detected

CC(C)C[C@H](N)C(=O)NCC(=O)N1CCC[C@H]1C(=O)NCC(=O)Nc1ccc(N(CCCl)CCCl)cc1.O=C(O)C(F)(F)F (H-LGPG-{NH(4-N(CH2CH2Cl)2-phenyl)})
LD50 at 336 h [1]: 10.4 µmol/kg

CC(C)C[C@H](NC(=O)[C@@H]1CCCN1C(=O)[C@@H](CCCCNC(=O)OC(C)(C)C)NC(=O)OC(C)(C)C)C(=O)NCC(=O)N1CCC[C@H]1C(=O)NCC(=O)Nc1ccc(N(CCCl)CCCl)cc1
LD50 at 336 h [1]: 100 µmol/kg

CC(C)C[C@H](NC(=O)[C@@H]1CCCN1C(=O)OCc1ccccc1)C(=O)NCC(=O)N1CCC[C@H]1C(=O)NCC(=O)Nc1ccc(N(CCCl)CCCl)cc1 (Cbz-PLGPG-{NH(4-N(CH2CH2Cl)2-phenyl)})
LD50 at 336 h [1]: 123 µmol/kg | Activity [2]: inactive
